Results on 17 compounds are retold here after ChEMBL document CHEMBL1121799, “Beta-adrenoceptor stimulant properties of amidoalkylamino-substituted 1-aryl-2-ethanols and 1-(aryloxy)-2-propanols” (1981).

The term ED50 denotes the midpoint of the dose-response relation.

The species named for assay [1] is Canis familiaris. The assay is described as follows: Intrinsic sympathomimetic activity (ISA, calculated as the percent of maximum change in heart rate (HR). In kind it is functional, Canis lupus familiaris. The gist of the method:
(§1)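 Same anesthetized, ventilated dog preparation with a pump-perfused left hind limb. An isoproterenol curve was run first. About 45 min later, once HR and HLPP had returned to control, cumulative iv doses of test compound in saline were given. ISA is the maximum HR or HLPP change produced by the compound, expressed as a percentage of the isoproterenol maximum.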

Assay [2] is filed under the species Canis familiaris. The assay is described as follows: Intrinsic sympathomimetic activity (ISA), calculated as the percent of maximum change in hind limb perfusion pressure (HLPP). Type of assay: functional, Canis lupus familiaris, Hindlimb. The gist of the method: as §1
For assay [3], the system named is Canis familiaris. In words: Effective dose required for the maximum heart rate in anesthetized dogs. In kind it is functional. To be noted: Canis lupus familiaris. In a few lines: (§2)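 Anesthetized dogs on pentobarbital (20 mg/kg iv, then 2 mg/kg iv every 30 min), ventilated with 40% O2 in air. Left hind limb pump-perfused from the abdominal aorta, heparin 500 IU/kg iv. HR from a lead II ECG-driven cardiotachometer. Arterial pCO2 held at 34-42 mmHg and pH 7.35-7.43. Cumulative iv doses in saline. ED50 taken from dose-response curves of peak HR or HLPP change.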

For assay [4], the system named is Canis familiaris. In words: Effective dose required for the maximum hind limb perfusion pressure(HLPP) in anesthetized dogs. Type of assay: functional. Particulars: Canis lupus familiaris, Hindlimb. In a few lines:
as §2

The species entered for assay [5] is Canis familiaris. In words: Selectivity is expressed as the ratio of ED50 on hind limb perfusion pressure to the ED50 on heart rate. In kind it is functional, Canis lupus familiaris. The gist of the method:
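Cardioselectivity is the ratio of ED50 for HLPP to ED50 for HR. Both come from cumulative iv dose-response curves in pentobarbital-anesthetized dogs with a pump-perfused hind limb and a cardiotachometer reading HR.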

On to `O=C(O)C(=O)O.O=S(=O)(NCCNCC(O)COc1ccc(O)cc1)c1ccccc1` (stereo not given), for which the ISA in the assay filed under Canis familiaris [1] is recorded as 55%; in the assay filed under Canis familiaris [2], 45%. The ED50 in the assay on Canis familiaris [3] was 0.074 µmol/kg; in the assay on Canis familiaris [4], 0.055 µmol/kg. Also, in the assay filed under Canis familiaris [5], the Selectivity turned out to be 0.7.
`CC(C)NCC(O)COc1cc(O)cc(O)c1.O=C(O)C(=O)O` (stereo not given): the ISA in the assay listed under Canis familiaris [1] is given as 32%; in the assay filed under Canis familiaris [2], 25%. Moreover, the ED50 with Canis familiaris [3] and in the assay on Canis familiaris [4] was 0.012 µmol/kg in each case. In addition, in the assay listed under Canis familiaris [5], the Selectivity is reported as 1.
Take `CCN(CC)C(=O)NCCNCC(O)COc1ccc(O)cc1.O=C(O)C(=O)O` (stereo not given): the ISA in the assay listed under Canis familiaris [1] is listed as 28%; in the assay filed under Canis familiaris [2], 18%. The ED50 in the assay on Canis familiaris [3] is 0.037 µmol/kg; in the assay on Canis familiaris [4], 0.036 µmol/kg. Further, the Selectivity in the assay listed under Canis familiaris [5] was found to be 10.
In the case of `CC(C)NCC(O)COc1cccc(O)c1.O=C(O)C(=O)O` (stereo not given), the ISA in the assay filed under Canis familiaris [1] is on record as 57%; in the assay listed under Canis familiaris [2], 33%. Moreover, the results for the ED50 with Canis familiaris [3] and in the assay on Canis familiaris [4] were 0.018 µmol/kg and 0.067 µmol/kg, respectively. Also, the Selectivity in the assay listed under Canis familiaris [5] was found to be 3.7.
As to `O=C(NCCNCC(O)COc1ccc(O)cc1)N1CCOCC1` (stereo not given) [XAMOTEROL], the ISA in the assay filed under Canis familiaris [1] is 50%; in the assay listed under Canis familiaris [2], 0%. The ED50 in the assay with Canis familiaris [3] was 0.012 µmol/kg; in the assay with Canis familiaris [4], more than 3 µmol/kg. Further, the Selectivity in the assay filed under Canis familiaris [5] is reported as more than 250.
In the case of `CC(C)C(=O)NCCNCC(O)COc1ccc(O)c(O)c1.O=C(O)C(=O)O` (stereo not given), the ISA in the assay filed under Canis familiaris [1] and in the assay filed under Canis familiaris [2] was 100% throughout. Besides, the ED50 with Canis familiaris [3] and in the assay on Canis familiaris [4] was 0.0016 µmol/kg in each case. Besides, in the assay filed under Canis familiaris [5], the Selectivity was 1.
In the case of `O=C(O)C(=O)O.O=S(=O)(NCCNCC(O)COc1ccc(O)cc1)Nc1ccccc1` (stereo not given), the ISA in the assay filed under Canis familiaris [1] is 92%; in the assay listed under Canis familiaris [2], 79%. The ED50 with Canis familiaris [3] is 0.018 µmol/kg; in the assay with Canis familiaris [4], 0.052 µmol/kg. Moreover, the Selectivity in the assay listed under Canis familiaris [5] came out at 2.9.
`O=C(NCCNCC(O)COc1ccc(O)cc1)Nc1ccccc1.O=C(O)C(=O)O` (stereo not given): the ISA in the assay listed under Canis familiaris [1] is on record as 52%; in the assay filed under Canis familiaris [2] it was 45%. Further, the ED50 with Canis familiaris [3] is 0.058 µmol/kg; with Canis familiaris [4] it was 0.165 µmol/kg. Besides, the Selectivity in the assay filed under Canis familiaris [5] was 2.8.
The matching figures for `CC(C)C(=O)NCCNCC(O)COc1cc(O)cc(O)c1.O=C(O)C(=O)O` (stereo not given): 19%, 18%, 0.019 µmol/kg, 0.016 µmol/kg and 0.8.
Regarding `CC(C)NCC(O)c1ccc(O)c(O)c1` (stereo not given) [ISOPROTERENOL], the ISA in the assay listed under Canis familiaris [1] and in the assay filed under Canis familiaris [2] was 100% throughout. Also, the figures for the ED50 in the assay on Canis familiaris [3] and in the assay with Canis familiaris [4] were 0.0014 µmol/kg and 0.0008 µmol/kg, respectively. For the same compound, the Selectivity in the assay filed under Canis familiaris [5] turned out to be 0.5.
In the case of `CC(C)C(=O)NCCNCC(O)c1cccc(O)c1.O=C(O)C(=O)O` (stereo not given), the ISA in the assay listed under Canis familiaris [1] and in the assay filed under Canis familiaris [2] was 75% each time. Moreover, the results for the ED50 with Canis familiaris [3] and in the assay on Canis familiaris [4] were 0.038 µmol/kg and 0.132 µmol/kg, respectively. In addition, the Selectivity in the assay filed under Canis familiaris [5] came out at 3.5.
For the compound `COCCN(C)C(=O)NCCNCC(O)COc1ccc(O)cc1.O=C(O)C(=O)O` (stereo not given), the results for the ISA in the assay filed under Canis familiaris [1] and in the assay filed under Canis familiaris [2] were 27% and 0%, respectively. In addition, the ED50 in the assay on Canis familiaris [3] is 0.012 µmol/kg; in the assay with Canis familiaris [4], more than 3 µmol/kg. The Selectivity in the assay filed under Canis familiaris [5] is more than 250.
For the compound `O=C(NCCNCC(O)c1ccc(O)c(CO)c1)Nc1ccccc1.O=C(O)C(=O)O` (stereo not given), the ISA in the assay filed under Canis familiaris [1] is 76%; in the assay filed under Canis familiaris [2], 88%. Moreover, the ED50 with Canis familiaris [3] stood at 0.038 µmol/kg; in the assay on Canis familiaris [4] it was 0.304 µmol/kg. The Selectivity in the assay listed under Canis familiaris [5] stood at 8.
In the case of `O=C(NCCNCC(O)COc1ccc(O)c(O)c1)Nc1ccccc1.O=C(O)C(=O)O` (stereo not given), the ISA in the assay filed under Canis familiaris [1] is 80%; in the assay listed under Canis familiaris [2], 100%. For the same compound, the 50% effective dose (ED50) in the assay with Canis familiaris [3] is 0.0041 µmol/kg; in the assay on Canis familiaris [4], 0.1 µmol/kg. In the assay listed under Canis familiaris [5], the Selectivity turned out to be 24.4.
On to `CN(C)C(=O)NCCNCC(O)COc1ccc(O)cc1.O=C(O)C(=O)O` (stereo not given), for which the values for the ISA in the assay listed under Canis familiaris [1] and in the assay filed under Canis familiaris [2] were 29% and 0%, respectively. For the same compound, the ED50 was 0.024 µmol/kg in the assay on Canis familiaris [3] and more than 1 µmol/kg in the assay with Canis familiaris [4]. For the same compound, in the assay filed under Canis familiaris [5], the Selectivity was more than 40.
For the compound `NC(=O)NCCNCC(O)COc1ccc(O)cc1` (stereo not given), the ISA in the assay listed under Canis familiaris [1] was 92%; in the assay listed under Canis familiaris [2] it was 50%. Further, the figures for the ED50 with Canis familiaris [3] and in the assay with Canis familiaris [4] were 0.078 µmol/kg and 0.134 µmol/kg, respectively. The Selectivity in the assay filed under Canis familiaris [5] came out at 1.7.
For `Cl.O=C(NCCNCC(O)COc1ccc(O)cc1)NCc1ccccc1` (stereo not given), the figures for the ISA in the assay listed under Canis familiaris [1] and in the assay listed under Canis familiaris [2] were 80% and 70%, respectively. Besides, the values for the 50% effective dose (ED50) in the assay on Canis familiaris [3] and in the assay on Canis familiaris [4] were 0.019 µmol/kg and 0.081 µmol/kg, respectively. In the assay filed under Canis familiaris [5], the Selectivity is recorded as 4.3.
